The record followed here is PubChem BioAssay AID623981 (Broad Institute, 2012).

Several values for one entry are separate records, joined by “and”; a condition that tells them apart may be missing. Equal entries are not always repeated. Activity calls are given as the source filed them.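 Rule for the calls: active = compounds lowering growth signal whose fitted half-effect dose is at most twice their top tested dose; inconclusive = flat fit with moderate inhibition, or poor curve fit; inactive = the rest.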

In one assay the test system is C. albicans CaCi-2 growth, Alamar Blue fluorescence, 48 h. Kind of assay: C. albicans CaCi-2 growth inhibitors, compound alone – CaCi-2 strain, dry powder, plate reader, set 3, dose response (AID 623981).
Conditions: not given
In short, it runs like this:
(§1)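 System: fluconazole-resistant Candida albicans strain CaCi-2. Quantity: fungal inoculum at starting A600 of 0.00015. Medium: MOPS-buffered RPMI 1640 plus uridine, glucose, Pen/Strep. Times: 48 h at 37 °C, humidified, plus 2 h stain. Technique: Alamar Blue fluorescence. Controls: amphotericin 10 µM as positive control.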
As usually defined, the AC50 is the midpoint of the concentration-response curve, whichever way the signal moves. Consider `CCOC(=O)N1C(=O)C2(CCCCC2)N(c2ccc(C#N)cc2)C1=S`, for which the half-maximal activity concentration (AC50) was 0.307 µM. As for `CCOC(=O)N1C(=O)C2(CCCCC2)N(c2ccccc2)C1=S`, the half-maximal activity concentration (AC50) is 0.697 µM. In the case of `CCOC(=O)N1C(=O)C2(CCCCC2)N(c2cccc(C)c2)C1=S`, the AC50 is 1.26 µM. For the compound `CCOC(=O)N1C(=O)C2(CCCCC2)N(c2ccc(C)cc2)C1=S`, the AC50 was 2.74 µM and 3.07 µM. Consider `CC1/C=C/C=C\C=C\C=C\C=C\C=C\C=C\C(O[C@H]2OC(C)C(O)C(N)C2O)CC2OC(O)(CC(O)CC(O)C(O)CCC(O)CC(O)CC(=O)OC(C)C(C)C1O)CC(O)C2C(=O)O` (stereo partly drawn), for which the AC50 was 0.0923 µM. As for `CCOC(=O)N1C(=O)C2(CCCCC2)N(c2ccc(F)cc2)C1=S`, the AC50 was 0.15 µM. Still for that read-out and setting: the figure for `CCOC(=O)N1C(=O)C2(CCCCC2)N(c2ccc(Cl)cc2)C1=S` is 0.221 µM.

System in the next assay: not listed separately
Described as above. To be noted: C. albicans CaCi-2 growth, Alamar Blue fluorescence, 48 h; at 3 µM (top of the series). In short, it runs like this:
as §1
On the technique in general: Alamar Blue is a resazurin reagent that responds to reducing activity.
Consider `C/C=C/[C@@H]1[C@H]2C[C@@H](C)CC[C@@H]2C(C)=C[C@H]1C(=O)c1c(O)c(-c2ccc(O)cc2)c[nH]c1=O`, for which the activity change, negative = inhibition is 47.9% (inactive).
